Experiment [1] addresses Human immunodeficiency virus type 1 reverse transcriptase (Human immunodeficiency virus 1) (UniProt Q72547). As to the kind of experiment: In vitro for inhibition of HIV-1 reverse transcriptase at 1 uM. In outline:
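Compounds were first screened as percent enzyme inhibition at a single 1 μM concentration. IC50 was not determined for compounds giving under 35% inhibition at 1 μM.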

In experiment [2] the target is Human immunodeficiency virus type 1 reverse transcriptase (Human immunodeficiency virus 1, UniProt Q72547). As to the kind of experiment: In vitro for inhibition of HIV-1 reverse transcriptase.

The inhibition is the relative decrease from the control value, in per cent. A word on the IC50: it is the midpoint of a concentration-inhibition curve.

Where only a bound is given, the exact number is not on record here.

`CCN1c2cc(Br)c(Br)nc2N(C)C(=O)c2cccnc21` returned an inhibition in experiment [1] of less than 35%.
In turn, `CCN1c2ncc(N)cc2C(=O)N(C)c2cccnc21` registered an IC50 in experiment [2] of 130 nM.
The molecule `CN1C(=O)c2cccnc2N(C2CC2)c2ncc(Cl)cc21` had a half-inhibitory concentration (IC50) in experiment [2] of 290 nM.
`CCN1c2cc(C)c(C)nc2N(C)C(=O)c2cc(N)cnc21` gave a half-maximal inhibitory concentration (IC50) in experiment [2] of 150 nM.
Molecule `CCN1c2cccnc2N(C)C(=O)c2cccnc21` gave a half-inhibitory concentration (IC50) in experiment [2] of 1300 nM.
On the same count and under the same terms, for `CCN1c2nc(C)ccc2C(=O)N(C)c2cccnc21` the value was 1000 nM; for `CN1C(=O)c2cccnc2N(C2CC2)c2ccc(Cl)nc21`, 1000 nM.
As to `CCN1c2cccnc2N(C)C(=O)c2cc(N)cnc21`, 280 nM corresponded to half-maximal inhibition in experiment [2] (IC50).
`CCN1c2cc(Br)cnc2N(C)C(=O)c2cccnc21`: the IC50 in experiment [2] is 550 nM.
`CCN1c2cc(-c3cccc(N)c3)cnc2N(C)C(=O)c2cccnc21` showed an inhibition in experiment [1] of less than 35%.
For `CCN1c2ncccc2C(=O)N(C)c2nccc(C)c21`, the inhibition in experiment [1] was less than 35%.
Molecule `CCN1c2cc(C)c(C)nc2N(C)C(=O)c2cccnc21` yielded an IC50 in experiment [2] of 190 nM.
`CCN1c2ncccc2C(=O)N(C)c2ccc(-c3cccc(N)c3)nc21`: the half-inhibitory concentration (IC50) in experiment [2] came to 70 nM.
Molecule `CCN1c2cccnc2N(C)C(=O)c2cc(Br)cnc21` showed an inhibition in experiment [1] of less than 35%.
With `CCN1c2ncc(Br)cc2C(=O)N(C)c2cccnc21`, 1300 nM corresponded to half-maximal inhibition in experiment [2] (IC50).
`CN1C(=O)c2cccnc2N(C2CC2)c2cc(Cl)cnc21` displayed an IC50 in experiment [2] of 760 nM.
With `CCN1c2ccc(C)nc2N(C)C(=O)c2cccnc21`, in experiment [2], the half-inhibitory concentration (IC50) was determined as 1760 nM.
In experiment [1], `CCN1c2cccnc2N(C)C(=O)c2ccc(C)nc21` gave an inhibition of less than 35%.
`CN1C(=O)c2cccnc2N(C2CC2)c2nc(Cl)ccc21`: in experiment [2], the IC50 worked out at 90 nM.
In experiment [1], `CCN1c2ccc([N+](=O)[O-])nc2N(C)C(=O)c2cccnc21` returned an inhibition of less than 35%.
Regarding `CCN1c2ncccc2C(=O)N(C)c2cc([N+](=O)[O-])cnc21`, the inhibition in experiment [1] was less than 35%.
